Measurements taken from ChEMBL document CHEMBL3826928, “Incorporation of Phosphonate into Benzonaphthyridine Toll-like Receptor 7 Agonists for Adsorption to Aluminum Hydroxide” (J Med Chem, 2016).

Key:
[1] = Adsorption on alum in pH 6.5 histidine buffer assessed as compound adsorbed at 1 mg/ml incubated for 1 hr in presence of inorganic phosphate by LC-MS analysis; assay type: physicochemical; settings: pH 6.5, 1 h
[2] = biological target: T1, Toll-like receptor 7 (Mus musculus) (UniProt P58681); assay: Agonist activity at TLR7 in Balb/c mouse splenocytes assessed as induction of IL-6 secretion in supernatant after 18 hrs relative to resiquimod; assay type: cell-based
T1 sequence (whole entry): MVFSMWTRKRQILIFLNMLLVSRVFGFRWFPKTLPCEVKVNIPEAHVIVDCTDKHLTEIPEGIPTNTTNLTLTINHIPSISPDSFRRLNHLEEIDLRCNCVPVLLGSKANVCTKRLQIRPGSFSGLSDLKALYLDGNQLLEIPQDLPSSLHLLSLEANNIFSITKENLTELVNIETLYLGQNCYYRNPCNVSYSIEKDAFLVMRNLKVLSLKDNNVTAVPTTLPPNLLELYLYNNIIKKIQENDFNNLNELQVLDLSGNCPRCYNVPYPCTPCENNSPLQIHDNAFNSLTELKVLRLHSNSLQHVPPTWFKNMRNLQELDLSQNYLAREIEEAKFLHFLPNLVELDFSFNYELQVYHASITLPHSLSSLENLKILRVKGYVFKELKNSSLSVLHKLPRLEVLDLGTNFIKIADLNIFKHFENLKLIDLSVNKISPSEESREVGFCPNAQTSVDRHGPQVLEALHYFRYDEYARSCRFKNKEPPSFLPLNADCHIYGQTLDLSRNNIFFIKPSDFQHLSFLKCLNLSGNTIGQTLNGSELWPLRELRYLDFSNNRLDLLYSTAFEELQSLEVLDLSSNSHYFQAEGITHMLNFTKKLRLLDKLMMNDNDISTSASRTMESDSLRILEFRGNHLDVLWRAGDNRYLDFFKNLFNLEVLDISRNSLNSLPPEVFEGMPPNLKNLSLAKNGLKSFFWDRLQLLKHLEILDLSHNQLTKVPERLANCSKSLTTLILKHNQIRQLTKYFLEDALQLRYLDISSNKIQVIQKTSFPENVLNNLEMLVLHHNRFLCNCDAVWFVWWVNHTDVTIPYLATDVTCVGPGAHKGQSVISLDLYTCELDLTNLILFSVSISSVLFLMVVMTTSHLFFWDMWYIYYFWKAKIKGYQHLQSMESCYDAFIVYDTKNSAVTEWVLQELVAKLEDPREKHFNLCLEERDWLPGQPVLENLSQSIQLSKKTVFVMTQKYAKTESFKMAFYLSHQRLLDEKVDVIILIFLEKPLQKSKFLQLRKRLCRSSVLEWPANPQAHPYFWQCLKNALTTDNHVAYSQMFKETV
Outline: (§1)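 Spleens from female BALB/c mice (6−10 weeks), single-cell suspension, RBC lysis; 5 × 10⁵ splenocytes per well in RPMI 1640 with 10% FCS, 2-ME. Compounds as sodium salts (1 equiv NaOH) from 10 mM water stocks, 3-fold 10-point dilutions from 30 μM.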

[3] = Adsorption on alum in pH 6.5 histidine buffer assessed as compound adsorbed at 1 mg/ml incubated for 1 hr by LC-MS analysis relative to control; assay type: physicochemical; settings: pH 6.5, 1 h
Outline: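 Compound dissolved in endotoxin-free water, then combined with Alhydrogel alum suspension and 100 mM histidine pH 6.5 stock; final 1 mg/mL compound, 3 mg/mL alum in 10 mM histidine, gently agitated 1 h at room temperature. Aliquot centrifuged 13 000 rpm 10 min; supernatant analysed by LCMS against nonadsorbed reference to give unbound fraction, bound fraction derived indirectly.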

Toll-like receptor 7 = biological target: T2, Toll-like receptor 7 (Mus musculus, UniProt P58681); assay: Agonist activity at TLR7 in Balb/c mouse splenocytes assessed as induction of IL-6 secretion in supernatant after 18 hrs; assay type: cell-based; outline: as §1
T2 sequence (P58681 whole entry): T1 sequence (whole entry)

[4] = Aqueous solubility of compound in pH 1.5 to 10 solution by potentiometric titration method; assay type: physicochemical; settings: buffer
Outline: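 About 2 mg solid titrated potentiometrically from pH 10 to pH 1.5 on Sirius T3 after pKa determination with MeOH cosolvent; intrinsic solubility calculated from pKa shift on precipitation (Noyes−Whitney), solubility−pH profile extrapolated by Henderson−Hasselbalch.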

[5] = Aqueous solubility of compound in pH 6.5 to 7.2 solution incubated for 24 hrs by saturated shake flask method; assay type: physicochemical; settings: buffer, pH 6.5, 24 h
Serum [6] = assay: Drug level in Balb/c mouse serum at 100 ug, im measured up to 24 hrs post dose using alum bound compound formulation; assay type: ADME, organism-based; settings: in vivo
Outline: (§2)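 Female BALB/c mice (6−8 weeks, 3 per group) given 100 μg intramuscularly, with or without alum, 50 μL in each hind leg. Serum from retro-orbital bleeds at time points; protein precipitation, reverse-phase LC and ESI+ MRM mass spectrometry. Injected muscle drug level measured at 24 h.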

Serum [7] = assay: Drug level in Balb/c mouse serum at 100 ug, im measured at 24 hrs post dose; assay type: ADME, organism-based; settings: in vivo; outline: as §2
Muscle tissue [8] = assay: Drug level in Balb/c mouse muscle at 100 ug, im measured at 24 hrs post dose using alum bound compound formulation; assay type: ADME, organism-based; settings: in vivo; outline: as §2
Muscle tissue [9] = assay: Drug level in Balb/c mouse muscle at 100 ug, im measured at 24 hrs post dose; assay type: ADME, organism-based; settings: in vivo; outline: as §2

Row | Structure (SMILES) | Activity [1] | %max [2] [%] | Activity [3] | EC50 (Toll-like receptor 7) [nM] | solubility [4] | Drug uptake (Serum [6]) | Drug uptake (Serum [7]) | Drug uptake (Muscle tissue [8]) | Drug uptake (Muscle tissue [9]) | solubility [5]
1 | Cc1ccc2c(c1)nc(N)c1ncc(CCc3ccc(OCCCP(=O)(O)O)cc3C)cc12 |  | 98 | ND(Insoluble) | 1100 |  |  |  |  |  | Insoluble
2 | Cc1cc(OCCCC(F)(F)P(=O)(O)O)ccc1CCc1cnc2c(N)nc3cc(CCC(=O)O)ccc3c2c1 | Not Active | 74 | 95% | 2400 |  |  |  |  |  | 

The next lines start with results.

Row | Activity [1] | %max [2] [%] | Activity [3] | EC50 (Toll-like receptor 7) [nM] | solubility [4] | Drug uptake (Serum [6]) | Drug uptake (Serum [7]) | Drug uptake (Muscle tissue [8]) | Drug uptake (Muscle tissue [9]) | Structure (SMILES) | solubility [5]
3 | Not Active | 80 | 97% | 1200 |  |  |  |  |  | Cc1cc(OCCOCCOCCC(F)(F)P(=O)(O)O)ccc1CCc1cnc2c(N)nc3cc(CCC(=O)O)ccc3c2c1 | 
4 | Not Active | 140 | 97% | 190 | soluble |  |  |  |  | Cc1cc(OCCOCCOCCP(=O)(O)O)ccc1CCc1cnc2c(N)nc3cc(CCC(=O)O)ccc3c2c1 | 
5 | Not Active | 100 | 98% | 810 | soluble | Not Active | Active | Active | Not Active | Cc1ccc2c(c1)nc(N)c1ncc(CCc3ccc(OCCOCCOCCC(F)(F)P(=O)(O)O)cc3C)cc12 | 
